# Measurements pooled from the literature.
# Compare with care: the assays were run in different laboratories.
# Target: Serine/threonine-protein kinase PAK 5 (PAK5, Homo sapiens, UniProt Q9P286)
Structure (SMILES),assay,conditions,remaining binding
CN(C)CC#Cc1ccc(OCCCc2sc(N3CCc4cccc(C(=O)Nc5nc6ccccc6s5)c4C3)nc2C(=O)O)c(F)c1,"cell-free assay, competition with immobilised ligand",1 µM,91%
CN(C)c1ncc(F)c(-c2cnn3ncccc23)n1,binding,1 µM,76%
O=C(c1ccc(Nc2ncc(Cl)c(-c3cc4ccccc4s3)n2)cc1)N1CCC(N2CCCC2)CC1,"binding, competition with immobilised ligand",1 µM,77%
COc1ccnn2ncc(-c3ccnc(N(C)C)n3)c12,binding,1 µM,94%
CO[C@H]1CC[C@H](CNc2ccc(S(=O)(=O)NC(=O)c3ccc(N4CCN(CC5=C(c6ccc(Cl)cc6)CC(C)(C)CC5)CC4)cc3Oc3cnc4[nH]ccc4c3)cc2[N+](=O)[O-])CC1,"cell-free assay, competition with immobilised ligand",1 µM,99%
COc1cnc(Nc2cccc(S(N)(=O)=O)c2)nc1N1CCN(c2ccccc2)C(=O)C1,"binding, competition with immobilised ligand",1 µM,82%
CC1=C(C#N)C(c2ccc3c(c2)c(NC(=O)c2ccccc2C)nn3C)C(C#N)=C(C)N1,"cell-free assay, competition with immobilised ligand",1 µM,100%
C[C@@H](c1ccc(-n2cnc3c(N)ncnc32)cc1)N1CCc2nn(C)c(Cc3ccccc3)c2C1=O,"binding, competition with immobilised ligand",0.1 µM,69%
O=C(Nc1c[nH]nc1C(=O)NC1CCNCC1)c1cc(F)cc(F)c1,"binding, competition with immobilised ligand",1 µM,100%
CC1CCCN1c1nccc(-c2cnn3ncccc23)n1 (centres unmarked),binding,1 µM,70%
O=C(c1ccc(Nc2nccc(-c3cc4ccccc4s3)n2)cc1)N1CCC(N2CCCC2)CC1,"binding, competition with immobilised ligand",1 µM,79%
Nc1ncc2c(n1)-c1c([nH]c3ccc(C#CC4CC4)cc13)CCCC2,"binding, competition with immobilised ligand",1 µM,97%
C[C@@H]1CN(c2cc(-c3n[nH]c4ccc(OC5(C)CC5)cc34)ncn2)C[C@H](C)O1,"cell-free assay, competition with immobilised ligand",0.1 µM,86%
CN(CCCC(F)(F)F)c1nccc(-c2cnn3ncccc23)n1,binding,1 µM,100%
C[C@@]1(Cc2ccc(C#N)cc2)C(=O)N(c2cc(Cl)cc(Cl)c2)c2ncc(C(=O)NC3(c4nc(C5CCC5)no4)CC3)n21,"cell-free assay, competition with immobilised ligand",1 µM,100%
CN(c1nccc(-c2cnn3ncccc23)n1)C1CC1,binding,1 µM,100%
CS(=O)(=O)N1CCCC(NC(=O)[C@H](CCC2CCCCC2)NC(=O)c2ccc(CNc3ncnc4c3nnn4-c3ccccc3)cc2)C1 (some centres unmarked),"cell-free assay, competition with immobilised ligand",0.1 µM,100%
Cc1cnc(Nc2ccc(C(=O)N3CCC(N4CCCC4)CC3)cc2)nc1-c1cc2ccccc2s1,"binding, competition with immobilised ligand",1 µM,68%
N[C@@H]1CCN(c2nccc(-c3cnn4ncccc34)n2)C1,binding,1 µM,78%
CCN1CCN(Cc2ccc(C(=O)Nc3ccc(C)c(Oc4ccc5c(c4)CC(=O)N5)c3)cc2C(F)(F)F)CC1,"binding, competition with immobilised ligand",1 µM,86%
